Results reported in ChEMBL document CHEMBL1124512, “Synthesis of 3-deazaneplanocin A, a powerful inhibitor of S-adenosylhomocysteine hydrolase with potent and selective in vitro and in vivo antiviral activities” (1989).
In brackets after ≈: the same amount, converted by molar mass. Several values for one entry are separate records, joined by “and”; a condition that tells them apart may be missing. Identical values can stand only once.

Legend:
[1] = tested on: Vesicular stomatitis virus; test: (§1) Viral rating activity against vesicular stomatitis viral strain Indiana in L929 cell line; type: functional
Outline: (§2)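 Virus rating is a weighted score combining the degree of inhibition of the virus-induced cytopathogenic effect with the degree of cytotoxicity. USAMRIID ratings were multiplied by 3 to convert them to the Ehrlich scale.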

[2] = Ratio of minimum toxic compound concentration to inhibitory dose against vesicular stomatitis viral strain Indiana in L929 cell line; type: functional
Outline: (§3)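 Selectivity index is the minimum toxic drug concentration (μg/mL) divided by the ID50 for inhibition of the virus-induced cytopathogenic effect.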

Mus musculus [3] = test: In vivo anti-viral activity against Vaccinia tailpox mice model at dose 8 mg/kg (tested on 19 mice - Experiment 2); type: functional
Mus musculus [4] = test: In vivo anti-viral activity against Vaccinia tailpox mice model at dose 8 mg/kg (tested on 20 mice - Experiment 1); type: functional
Mus musculus [5] = test: In vivo anti-viral activity against Vaccinia tailpox mice model at dose 4 mg/kg (tested on 20 mice - Experiment 2); type: functional
Human respirovirus 3 [6] = test: Inhibitory dose against Parainfluenza type 3 viral strain Huebner C243 in H.Ep-2 cell line; type: functional; settings: Human respirovirus 3, HEp-2; read-out: ID50 (the source's name)
Human respirovirus 3 [7] = test: Viral rating activity against Parainfluenza type 3 viral strain Huebner C243 in H.Ep-2 cell line; type: functional; outline: as §2
[8] = tested on: Vesicular stomatitis virus; test: as §1; type: functional; outline: as §2; remark: listed apart in the source
Yellow fever virus [9] = test: Inhibitory dose against yellow fever viral strain Asibi in vero cell line; type: functional; settings: read-out: ID50 (the source's name)
Yellow fever virus [10] = test: Viral rating activity against yellow fever viral strain Asibi in vero cell line; type: functional; outline: as §2
Vaccinia virus [11] = test: Viral rating activity against vaccinia viral strain Lederle CA in vero cell line; type: functional, Orthopoxvirus vaccinia; outline: as §2
[12] = Ratio of minimum toxic compound concentration to inhibitory dose against Parainfluenza type 3 viral strain Huebner C243 in H.Ep-2 cell line; type: functional; outline: as §3
[13] = Ratio of minimum toxic compound concentration to inhibitory dose against yellow fever viral strain Asibi in vero cell line; type: functional; outline: as §3
[14] = tested on: Vesicular stomatitis virus; test: Inhibitory dose against vesicular stomatitis viral strain Indiana in L929 cell line; type: functional
Yellow fever virus [15] = test: Viral rating of activity against yellow fever viral strain Asibi in vero cell line; type: functional; outline: as §2
Mus musculus [16] = test: In vivo anti-viral activity against Vaccinia tailpox mice model at dose 300 mg/kg (tested on 20 mice - Experiment 1); type: functional
Vaccinia virus [17] = test: Inhibitory dose against vaccinia viral strain Lederle CA in vero cell line; type: functional, Orthopoxvirus vaccinia
[18] = Ratio of minimum toxic compound concentration to inhibitory dose against vaccinia viral strain Lederle CA in vero cell line; type: functional; outline: as §3
Mus musculus [19] = test: In vivo anti-viral activity against Vaccinia tailpox mice model at dose 300 mg/kg (tested on 20 mice - Experiment 2); type: functional

With `Nc1nccc2c1ncn2[C@@H]1C[C@H](CO)[C@@H](O)[C@H]1O` [3-DEAZAARISTEROMYCIN A] the VR [1] was 3.1 and 3.2 and 3.5 and 3.3 and the Selectivity index [2] was 3.6 and 3.8 and 7.2.

Compound `Nc1nccc2c1ncn2C1C=C(CO)C(O)C1O` (stereo not drawn) [3-DEAZANEPLANOCIN A] has a Protection (Mus musculus [3]) of 84%, a Protection (Mus musculus [4]) of 74% and a Protection (Mus musculus [5]) of 82%. It also gave an IC50 (Human respirovirus 3 [6]) of 0.05 µg/mL (≈ 0.191 µM), a VR (Human respirovirus 3 [7]) of 3.6 and a VR [1] of 4.7. For the same compound, the VR [8] was 3.6 and 4.2, the IC50 (Yellow fever virus [9]) was 1 µg/mL (≈ 3.81 µM) and the VR (Yellow fever virus [10]) was 2.9. For the same compound, the VR (Vaccinia virus [11]) was 3.1 and 5.4 and 4.5, the Selectivity index [12] was 2 and the Selectivity index [13] was 0.3. The ID50 [14] was 0.07 µg/mL and 0.2 µg/mL and the IC50 ([14]; read-out: ID50 (the source's name)) was 0.3 µg/mL (≈ 1.14 µM).

`NC(=O)c1ncn([C@@H]2O[C@H](CO)[C@@H](O)[C@H]2O)n1` [RIBAVIRIN] showed an IC50 (Human respirovirus 3 [6]) of 17.5 µg/mL (≈ 71.7 µM), a VR (Human respirovirus 3 [7]) of 2.5 and a Selectivity index [12] of 5.7.

`c1c[se]cn1` [SELENAZOLE] showed an IC50 (Yellow fever virus [9]) of 3.3 µg/mL (≈ 25 µM), a VR (Yellow fever virus [15]) of 2.4 and a Selectivity index [13] of 1.

In the case of `Nc1ncnc2c1ncn2[C@@H]1O[C@H](CO)[C@@H](O)[C@@H]1O` [VIDARABINE], the Protection (Mus musculus [16]) is reported as 56%, the ID50 (Vaccinia virus [17]) is reported as 1 µg/mL and 1.8 µg/mL and the IC50 (Vaccinia virus [17]; Orthopoxvirus vaccinia, Vero, read-out: ID50 (the source's name)) is reported as 2 µg/mL (≈ 7.48 µM). For the same compound, the VR (Vaccinia virus [11]) was 3.7 and 4.2 and 3.6, the Selectivity index [18] was 16.3 and 32.2 and 17.9 and the Protection (Mus musculus [19]) was 88%.
